Data: ChEMBL document CHEMBL2010768, “Optimization of Potent Inhibitors of P. falciparum Dihydroorotate Dehydrogenase for the Treatment of Malaria” (ACS Med Chem Lett, 2011)
The source made the active and inactive calls. No cut-off for these calls is given here.

How the values were obtained:
[1] = Clearance in dog at 1 mg/kg, iv by LC-MS/MS analysis; type: ADME, organism-based, Canis lupus familiaris; design: dose 1 mg/kg, route intravenous; details: in vivo
[2] = Half life in dog at 1 mg/kg, iv by LC-MS/MS analysis; type: ADME, organism-based, Canis lupus familiaris; design: dose 1 mg/kg, route intravenous; details: in vivo
[3] = Permeability of the compound by parallel artificial membrane permeation assay; type: ADME; details: PAMPA; read-out: permeability
[4] = test system: Salmonella typhimurium; assay: Mutagenic activity in S9-induced Salmonella typhimurium 1535 up to 100 uM by Ames test; type: toxicity, organism-based; details: salmonella enterica subsp. enterica serovar typhimurium
[5] = Clearance in mouse liver microsomes by LC-MS/MS analysis; type: ADME, Microsome
Outline: (§1)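 Liver microsome incubation. Predicted clearance is derived from a well-stirred model corrected for microsomal and protein binding.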

[6] = test system: Plasmodium vivax; assay: Inhibition of Plasmodium vivax DHODH after 20 mins by 2,6-dichloroindophenol-reduction based assay
[7] = test system: Salmonella typhimurium; assay: Mutagenic activity in Salmonella typhimurium 1535 up to 100 uM by Ames test; type: toxicity, organism-based; details: salmonella enterica subsp. enterica serovar typhimurium
[8] = test system: Salmonella typhimurium; assay: Mutagenic activity in S9-induced Salmonella typhimurium TA98 up to 100 uM by Ames test; type: toxicity, organism-based; details: salmonella enterica subsp. enterica serovar typhimurium
[9] = target: Cytochrome P450 2C19 (Homo sapiens, UniProt P33261); assay: Inhibition of human CYP2C19 using S-mephenytoin as substrate after 45 mins by LC-MS/MS analysis; type: ADME
[10] = Volume of distribution at steady state in rat at 1 mg/kg, iv by LC-MS/MS analysis; type: ADME, organism-based; design: dose 1 mg/kg, route intravenous; details: in vivo, read-out: Vdss
[11] = target: Cytochrome P450 2C9 (Homo sapiens, UniProt P11712); assay: Inhibition of human CYP2C9 using diclofenac as substrate after 10 mins by LC-MS/MS analysis; type: ADME
[12] = test system: Plasmodium berghei; assay: Inhibition of Plasmodium berghei DHODH after 20 mins by 2,6-dichloroindophenol-reduction based assay
[13] = Toxicity in po dosed rat administered qd for 7 days measured after 7 days washout period; type: organism-based; details: in vivo
Outline: (§2)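 Rats dosed orally once daily for 7 days at 0 (control), 50, 150, 450 and 600 mg/kg, then a 7-day washout. NOAEL determined, with Cmax and AUC reported at that exposure.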

[14] = target: T1, Cytochrome P450 1A2 (Homo sapiens, UniProt P05177); assay: Inhibition of human CYP1A2 using phenacetin as substrate after 10 mins by LC-MS/MS analysis; type: ADME
T1 sequence (P05177 whole entry): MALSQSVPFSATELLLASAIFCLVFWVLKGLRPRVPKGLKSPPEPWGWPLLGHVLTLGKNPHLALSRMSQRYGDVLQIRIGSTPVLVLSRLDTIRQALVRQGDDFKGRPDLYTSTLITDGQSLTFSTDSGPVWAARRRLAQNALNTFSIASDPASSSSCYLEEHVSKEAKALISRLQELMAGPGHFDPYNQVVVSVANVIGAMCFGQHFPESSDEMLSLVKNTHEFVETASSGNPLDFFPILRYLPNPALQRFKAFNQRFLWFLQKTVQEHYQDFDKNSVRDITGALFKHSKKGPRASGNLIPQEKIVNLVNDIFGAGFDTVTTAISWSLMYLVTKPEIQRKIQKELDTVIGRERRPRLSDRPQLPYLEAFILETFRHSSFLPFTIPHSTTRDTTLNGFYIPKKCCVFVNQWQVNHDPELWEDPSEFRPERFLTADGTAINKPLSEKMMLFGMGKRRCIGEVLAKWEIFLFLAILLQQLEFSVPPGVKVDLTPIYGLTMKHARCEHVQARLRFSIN

[15] = test system: Salmonella typhimurium; assay: Mutagenic activity in Salmonella typhimurium TA98 up to 100 uM by Ames test; type: toxicity, organism-based; details: salmonella enterica subsp. enterica serovar typhimurium
[16] = AUC (0 to infinity) in rat at 3 mg/kg, po by LC-MS/MS analysis; type: ADME, organism-based; design: time infinity, dose 3 mg/kg, route oral; details: plasma
[17] = Half life in rat at 1 mg/kg, iv by LC-MS/MS analysis; type: ADME, organism-based; design: dose 1 mg/kg, route intravenous; details: in vivo
[18] = Cmax in dog at 3 mg/kg, po by LC-MS/MS analysis; type: ADME, organism-based, Canis lupus familiaris; design: dose 3 mg/kg, route oral; details: in vivo
[19] = test system: Canis familiaris; assay: Oral bioavailability in dog at 3 mg/kg by LC-MS/MS analysis; type: ADME, organism-based, Canis lupus familiaris; details: in vivo
[20] = Volume of distribution at steady state in dog at 1 mg/kg, iv by LC-MS/MS analysis; type: ADME, organism-based, Canis lupus familiaris; design: dose 1 mg/kg, route intravenous; details: in vivo, read-out: Vdss
[21] = test system: Plasmodium falciparum; assay: Antimalarial activity against Plasmodium falciparum 3D70087/N9 infected in po dosed NOD-scid IL-2Rgamma-null mouse model compound administered bid for 4 to 7 days by FACS analysis; type: functional; details: 3D7 0087/N9, 4TO7, po
Outline: (§3)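 Oral dosing in mouse malaria models. Efficacy is expressed as ED50, ED90 and ED99 in mg/kg/day.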

[22] = Cmax in rat at 50 to 600 mg/kg, po qd for 7 days measured after 7 days washout period; type: ADME, organism-based; design: dose 50-600 mg/kg, route oral; details: in vivo; outline: as §2
[23] = test system: Salmonella typhimurium; assay: Mutagenic activity in S9-induced Salmonella typhimurium 100 up to 100 uM by Ames test; type: toxicity, organism-based; details: salmonella enterica subsp. enterica serovar typhimurium
[24] = Plasma protein binding in human by LC-MS/MS analysis; type: ADME, cell-free; details: read-out: PPB (converted)
[25] = AUC in rat at 50 to 600 mg/kg, po qd for 7 days measured after 7 days washout period; type: ADME, organism-based; design: dose 50-600 mg/kg, route oral; details: plasma; outline: as §2
[26] = Cmax in rat at 3 mg/kg, po by LC-MS/MS analysis; type: ADME, organism-based; design: dose 3 mg/kg, route oral; details: in vivo
[27] = test system: Plasmodium falciparum; assay: Antiplasmodial activity against Plasmodium falciparum 3D7 infected in […] after 72 hrs by SYBR green assay; type: functional, organism-based; details: 3D7, 72 h
[28] = target: Cytochrome P450 2D6 (Homo sapiens, UniProt P10635); assay: Inhibition of human CYP2D6 using bufuralol as substrate after 10 mins by LC-MS/MS analysis; type: ADME
[29] = Plasma protein binding in mouse by LC-MS/MS analysis; type: ADME, cell-free; details: read-out: PPB (converted)
[30] = test system: Salmonella typhimurium; assay: Mutagenic activity in Salmonella typhimurium 100 up to 100 uM by Ames test; type: toxicity, organism-based; details: salmonella enterica subsp. enterica serovar typhimurium
[31] = target: T2, Dihydroorotate dehydrogenase (Plasmodium falciparum, UniProt Q54A96); assay: Inhibition of Plasmodium falciparum DHODH after 20 mins by 2,6-dichloroindophenol-reduction based assay
T2 sequence (Q54A96 whole entry): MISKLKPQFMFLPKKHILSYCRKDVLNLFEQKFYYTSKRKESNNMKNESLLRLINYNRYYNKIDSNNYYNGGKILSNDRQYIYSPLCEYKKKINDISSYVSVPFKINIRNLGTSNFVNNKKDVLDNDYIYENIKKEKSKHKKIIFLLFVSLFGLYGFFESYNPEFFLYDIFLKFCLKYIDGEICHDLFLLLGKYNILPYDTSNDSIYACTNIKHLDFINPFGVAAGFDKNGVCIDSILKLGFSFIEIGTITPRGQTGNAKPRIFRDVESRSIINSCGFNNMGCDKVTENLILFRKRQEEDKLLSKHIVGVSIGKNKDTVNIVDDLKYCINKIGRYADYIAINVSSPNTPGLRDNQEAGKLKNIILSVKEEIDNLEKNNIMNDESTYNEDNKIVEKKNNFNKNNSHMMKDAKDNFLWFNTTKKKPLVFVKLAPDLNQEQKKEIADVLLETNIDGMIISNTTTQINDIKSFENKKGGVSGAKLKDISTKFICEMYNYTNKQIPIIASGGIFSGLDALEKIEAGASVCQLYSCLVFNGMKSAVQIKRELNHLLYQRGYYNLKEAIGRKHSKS

[32] = test system: Plasmodium berghei; assay: Antimalarial activity against Plasmodium berghei ANKA infected in orally dosed mouse model compound administered at 9 hrs post-infection on first day followed by bid for subsequent 3 days; type: functional; details: po; outline: as §3
[33] = Clearance in human liver microsomes by LC-MS/MS analysis; type: ADME, Microsome; outline: as §1
[34] = test system: Canis familiaris; assay: AUC (0 to infinity) in dog at 3 mg/kg, po by LC-MS/MS analysis; type: ADME, organism-based, Canis lupus familiaris, Plasma; design: time infinity, dose 3 mg/kg, route oral; details: in vivo
[35] = Plasma protein binding in rat by LC-MS/MS analysis; type: ADME, cell-free; details: read-out: PPB (converted)
[36] = target: Cytochrome P450 3A4 (Homo sapiens, UniProt P08684); assay: Inhibition of human CYP3A4 using midazolam as substrate after 5 mins by LC-MS/MS analysis; type: ADME
[37] = Clearance in rat at 1 mg/kg, iv by LC-MS/MS analysis; type: ADME, organism-based; design: dose 1 mg/kg, route intravenous; details: in vivo
[38] = Oral bioavailability in rat at 3 mg/kg by LC-MS/MS analysis; type: ADME, organism-based; details: in vivo
[39] = AUC (0 to infinity) in rat at 1 mg/kg, iv by LC-MS/MS analysis; type: ADME, organism-based; design: time infinity, dose 1 mg/kg, route intravenous; details: plasma
[40] = test system: Plasmodium falciparum; assay: Antiplasmodial activity against Plasmodium falciparum Dd2 infected in […] after 72 hrs by SYBR green assay; type: functional, organism-based; details: Dd2, 72 h
[41] = test system: Canis familiaris; assay: AUC (0 to infinity) in dog at 1 mg/kg, iv by LC-MS/MS analysis; type: ADME, organism-based, Canis lupus familiaris, Plasma; design: dose 1 mg/kg, route intravenous, time infinity; details: in vivo
[42] = Plasma protein binding in dog by LC-MS/MS analysis; type: ADME, cell-free, Canis lupus familiaris; details: read-out: PPB (converted)
[43] = Unbound fraction in human plasma; type: ADME, cell-free

Chain of Cytochrome P450 2C19 (P33261 whole entry): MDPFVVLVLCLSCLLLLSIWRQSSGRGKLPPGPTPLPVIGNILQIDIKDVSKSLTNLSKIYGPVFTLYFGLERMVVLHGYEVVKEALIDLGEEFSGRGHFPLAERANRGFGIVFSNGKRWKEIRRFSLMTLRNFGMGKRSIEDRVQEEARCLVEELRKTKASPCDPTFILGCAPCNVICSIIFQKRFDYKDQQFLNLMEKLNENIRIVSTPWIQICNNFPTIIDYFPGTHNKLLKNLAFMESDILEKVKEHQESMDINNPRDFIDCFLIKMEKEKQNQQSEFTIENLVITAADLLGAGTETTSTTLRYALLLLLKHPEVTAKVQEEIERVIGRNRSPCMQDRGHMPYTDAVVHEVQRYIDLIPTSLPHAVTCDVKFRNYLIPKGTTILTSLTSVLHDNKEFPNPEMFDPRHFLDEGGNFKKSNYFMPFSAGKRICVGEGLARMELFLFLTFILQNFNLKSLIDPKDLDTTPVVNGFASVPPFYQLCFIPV
Chain of Cytochrome P450 3A4 (P08684 whole entry): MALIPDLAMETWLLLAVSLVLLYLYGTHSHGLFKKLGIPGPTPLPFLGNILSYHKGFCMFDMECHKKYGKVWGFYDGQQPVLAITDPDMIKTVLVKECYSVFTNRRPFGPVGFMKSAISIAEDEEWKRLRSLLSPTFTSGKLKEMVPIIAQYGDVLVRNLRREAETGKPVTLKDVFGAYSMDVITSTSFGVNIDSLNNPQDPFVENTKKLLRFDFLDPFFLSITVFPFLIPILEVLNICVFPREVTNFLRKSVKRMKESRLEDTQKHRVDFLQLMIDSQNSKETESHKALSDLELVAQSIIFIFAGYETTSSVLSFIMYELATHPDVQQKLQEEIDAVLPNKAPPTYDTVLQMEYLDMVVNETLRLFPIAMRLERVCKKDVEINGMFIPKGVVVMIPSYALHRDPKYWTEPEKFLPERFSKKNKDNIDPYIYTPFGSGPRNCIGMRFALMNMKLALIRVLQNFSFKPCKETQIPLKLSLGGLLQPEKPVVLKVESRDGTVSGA
Chain of Cytochrome P450 2D6 (P10635 whole entry): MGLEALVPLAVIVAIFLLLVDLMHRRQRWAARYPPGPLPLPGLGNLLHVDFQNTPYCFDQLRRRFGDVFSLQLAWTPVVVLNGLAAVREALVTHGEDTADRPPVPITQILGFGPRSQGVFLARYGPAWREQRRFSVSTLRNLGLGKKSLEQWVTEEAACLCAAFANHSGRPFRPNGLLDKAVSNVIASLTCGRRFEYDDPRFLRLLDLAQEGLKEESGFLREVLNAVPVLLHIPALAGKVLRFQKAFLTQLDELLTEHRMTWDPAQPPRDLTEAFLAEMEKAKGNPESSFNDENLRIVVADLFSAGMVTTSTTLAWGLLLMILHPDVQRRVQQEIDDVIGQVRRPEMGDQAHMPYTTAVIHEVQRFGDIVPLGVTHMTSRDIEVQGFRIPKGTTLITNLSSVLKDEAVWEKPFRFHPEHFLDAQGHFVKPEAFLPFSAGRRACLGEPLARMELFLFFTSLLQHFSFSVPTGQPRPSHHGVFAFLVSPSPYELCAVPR
Chain of Cytochrome P450 2C9 (P11712 whole entry): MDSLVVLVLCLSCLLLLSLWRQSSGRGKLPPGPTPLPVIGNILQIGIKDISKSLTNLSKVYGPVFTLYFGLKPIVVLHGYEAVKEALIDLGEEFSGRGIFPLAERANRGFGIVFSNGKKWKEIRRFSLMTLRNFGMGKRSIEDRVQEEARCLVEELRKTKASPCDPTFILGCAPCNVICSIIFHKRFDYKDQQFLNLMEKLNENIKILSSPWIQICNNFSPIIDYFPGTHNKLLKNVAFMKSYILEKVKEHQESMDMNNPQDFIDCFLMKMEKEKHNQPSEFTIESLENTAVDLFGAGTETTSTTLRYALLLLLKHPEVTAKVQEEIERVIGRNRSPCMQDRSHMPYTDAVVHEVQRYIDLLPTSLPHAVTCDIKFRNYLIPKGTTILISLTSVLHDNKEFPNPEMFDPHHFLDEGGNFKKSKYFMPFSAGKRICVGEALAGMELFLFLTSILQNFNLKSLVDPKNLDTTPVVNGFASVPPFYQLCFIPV

Compound `Cc1nc2c(C#N)cccc2n1-c1ccc(C(=O)NC2CC2)s1` has a clearance [1] of 6.7 mL/min/kg, a half-life [2] of 31.2 min and a Papp [3] of 49 ×10⁻⁶ cm/s. The Activity [4] was “Non-toxic”, the CLhep predicted [5] was 26 mL/min/kg and the inhibition [6] was “Active”. The Activity [7] was “Non-toxic”, the Activity [8] was “Non-toxic” and the IC50 [9] was over 10000 nM. The Vd [10] was 0.995 L/kg, the IC50 [11] was over 10000 nM and the inhibition [12] was “Active”. For the same compound, the NOAEL at 168 h [13] was over 600 mg/kg, the IC50 [14] was over 10000 nM and the Activity [15] was “Non-toxic”. For the same compound, the AUC(0-inf) [16] was 1040 ng·h/mL, the half-life [17] was 51 min and the Cmax [18] was 1110 ng/mL. For the same compound, the F [19] was 19%, the Vd [20] was 0.279 L/kg and the ED50 [21] was 13 mg/kg/day. It also gave an ED90 [21] of 27 mg/kg/day, an ED99 [21] of 60 mg/kg/day and a Cmax [22] of 29000 ng/mL. For the same compound, the Activity [23] was “Non-toxic”, the fraction unbound [24] was 0.112 and the AUC at 168 h [25] was 328000 ng·h/mL. The Cmax [26] was 618 ng/mL, the IC50 [27] was 7 nM and the IC50 [28] was over 10000 nM. For the same compound, the fraction unbound [29] was 0.182, the Activity [30] was “Non-toxic” and the IC50 [31] was 40 nM. It also gave an ED50 [32] of 13 mg/kg/day, an ED90 [32] of 28 mg/kg/day and an ED99 [32] of 62 mg/kg/day. It also gave a CLhep predicted [33] of under 4 mL/min/kg, an AUC [34] of 359 ng·h/mL and a fraction unbound [35] of 0.22. It also gave an IC50 [36] of over 10000 nM, a clearance [37] of 24 mL/min/kg and a bioavailability [38] of 49%. For the same compound, the AUC(0-inf) [39] was 703 ng·h/mL, the IC50 [40] was 10 nM and the AUC [41] was 1500 ng·h/mL. For the same compound, the fraction unbound [42] was 0.312 and the fraction unbound [43] was 0.11.
